According to ChEMBL document CHEMBL4371016, “Proline- and Arginine-Rich Peptides as Flexible Allosteric Modulators of Human Proteasome Activity” (J Med Chem, 2019):
The source made the active and inactive calls. The calls are words filed in the database; no cut-off is given here. Residues, ends and D or L forms follow the SMILES beside them.

Columns and labels:
[1] = biological target: T1, 20S proteasome (Homo sapiens) (UniProt P49721+P20618+P28074+P28062+P28065+P28072+P25786+P25787+P25788+P25789+P28066+P60900+O14818+Q8TAA3+P40306+A5LHX3+P49720+P28070+Q99436); test: Negative allosteric modulation of SDS-activated human erythrocytes 20S proteasome assessed as reduction in yeast enolase degradation at 1 uM after 4 hr by SDS-PAGE analysis
[2] = biological target: T2, Proteasome Macropain subunit MB1 (Homo sapiens) (UniProt P28074); test: Positive allosteric modulation of latent human erythrocytes 20S proteasome chymotrypsin like activity up to 10 uM using LFP as substrate measured every 2 mins up to 60 mins by fluorescence assay
T2 sequence (whole entry): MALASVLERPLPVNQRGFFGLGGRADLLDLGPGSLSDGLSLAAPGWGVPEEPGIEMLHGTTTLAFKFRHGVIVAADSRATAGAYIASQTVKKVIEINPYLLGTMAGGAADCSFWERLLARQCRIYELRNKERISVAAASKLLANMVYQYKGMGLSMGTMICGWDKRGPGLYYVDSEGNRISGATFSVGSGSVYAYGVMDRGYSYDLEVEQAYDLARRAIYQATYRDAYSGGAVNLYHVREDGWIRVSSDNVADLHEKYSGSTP

[3] = biological target: T2, Proteasome Macropain subunit MB1 (Homo sapiens); test: Positive allosteric modulation of latent human erythrocytes 20S proteasome chymotrypsin like activity at 1 uM using Suc-LLVY-AMC as substrate measured every 2 mins up to 60 mins by fluorescence assay
[4] = biological target: T1, 20S proteasome (Homo sapiens); test: Negative allosteric modulation of SDS-activated human erythrocytes 20S proteasome assessed as reduction in human alpha-synuclein degradation at 10 uM after 1 hr by SDS-PAGE analysis
Procedure, shortened: (§1)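 Human α-synuclein or yeast enolase digested by human 20S activated with 0.01% SDS (20S:substrate 1:100 pmol α-syn, 1:10 pmol enolase) in 20 mM HEPES pH 7.4 at 37 °C for 1 h (α-syn) or 4 h (enolase). DMSO at or below 0.05%. SDS–PAGE (12% or 10%) with Coomassie staining; remaining substrate densitometry as percent of control; at least three experiments, mean ± SEM.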

[5] = biological target: T3, Proteasome component C5 (Homo sapiens) (UniProt P20618); test: Negative allosteric modulation of SDS-activated human erythrocytes 20S proteasome caspase like activity at lower concentration using Z-LLE-AMC as substrate measured every 2 mins up to 60 mins by fluorescence assay
T3 sequence (whole entry): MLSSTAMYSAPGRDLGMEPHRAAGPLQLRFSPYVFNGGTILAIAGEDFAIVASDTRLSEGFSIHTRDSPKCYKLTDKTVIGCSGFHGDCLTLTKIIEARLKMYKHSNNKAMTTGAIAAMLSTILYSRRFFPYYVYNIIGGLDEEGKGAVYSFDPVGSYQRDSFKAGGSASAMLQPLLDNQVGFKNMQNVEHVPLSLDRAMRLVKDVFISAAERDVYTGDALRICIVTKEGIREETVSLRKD

[6] = biological target: Proteasome Macropain subunit (Homo sapiens) (UniProt P49721); test: Negative allosteric modulation of SDS-activated human erythrocytes 20S proteasome trypsin like activity at 10 uM using Boc-LRR-AMC as substrate measured every 2 mins up to 60 mins by fluorescence assay
[7] = biological target: T1, 20S proteasome (Homo sapiens); test: Negative allosteric modulation of SDS-activated human erythrocytes 20S proteasome assessed as reduction in yeast enolase degradation at 10 uM after 4 hr by SDS-PAGE analysis
[8] = biological target: T2, Proteasome Macropain subunit MB1 (Homo sapiens); test: Positive allosteric modulation of latent human erythrocytes 20S proteasome chymotrypsin like activity up to 10 uM using LFP as substrate measured every 2 mins up to 60 mins by fluorescence assay
[9] = biological target: T2, Proteasome Macropain subunit MB1 (Homo sapiens); test: Negative allosteric modulation of SDS-activated human erythrocytes 20S proteasome chymotrypsin like activity using Suc-LLVY-AMC as substrate measured every 2 mins up to 60 mins by fluorescence assay
Procedure, shortened: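 1.4 nM CP (0.001 mg/mL) in 50 mM Tris-HCl pH 8.0, activated with 0.005% SDS where stated, otherwise latent. Suc-LLVY-AMC at 100 μM final. AMC fluorescence read every 2 min up to 60 min at 37 °C. Activity relative to DMSO-treated enzyme, from at least three independent replicates. Peptide stocks 10 mM in DMSO.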

[10] = biological target: T2, Proteasome Macropain subunit MB1 (Homo sapiens); test: Negative allosteric modulation of SDS-activated human erythrocytes 20S proteasome chymotrypsin like activity up to 10 uM using LFP as substrate measured every 2 mins up to 60 mins by fluorescence assay
[11] = biological target: T1, 20S proteasome (Homo sapiens); test: Positive allosteric modulation of SDS-activated human erythrocytes 20S proteasome assessed as increase in human alpha-synuclein degradation at 10 uM after 1 hr by SDS-PAGE analysis
[12] = biological target: Proteasome subunit beta type-6 (Homo sapiens) (UniProt P28072); test: Positive allosteric modulation of latent human erythrocytes 20S proteasome caspase like activity at 10 uM using Z-LLE-AMC as substrate measured every 1 min up to 60 mins by fluorescence assay relative to control
[13] = biological target: T1, 20S proteasome (Homo sapiens); test: Negative allosteric modulation of SDS-activated human erythrocytes 20S proteasome assessed as reduction in human alpha-synuclein degradation at 1 uM after 1 hr by SDS-PAGE analysis
Procedure, shortened: as §1

[14] = biological target: T1, 20S proteasome (Homo sapiens); test: Positive allosteric modulation of SDS-activated human erythrocytes 20S proteasome assessed as increase in yeast enolase degradation at 1 uM after 4 hr by SDS-PAGE analysis relative to control
[15] = biological target: T2, Proteasome Macropain subunit MB1 (Homo sapiens); test: Positive allosteric modulation of latent human erythrocytes 20S proteasome chymotrypsin like activity at 25 uM using Suc-LLVY-AMC as substrate measured every 2 mins up to 60 mins by fluorescence assay relative to control
[16] = biological target: T3, Proteasome component C5 (Homo sapiens); test: Positive allosteric modulation of latent human erythrocytes 20S proteasome caspase like activity at 10 uM measured every 1 min up to 60 mins by fluorescence assay relative to control
[17] = biological target: T2, Proteasome Macropain subunit MB1 (Homo sapiens); test: Positive allosteric modulation of latent human erythrocytes 20S proteasome chymotrypsin like activity using LFP as substrate measured every 2 mins up to 60 mins by fluorescence assay
[18] = biological target: T1, 20S proteasome (Homo sapiens); test: Positive allosteric modulation of SDS-activated human erythrocytes 20S proteasome assessed as increase in yeast enolase degradation at 10 uM after 4 hr by SDS-PAGE analysis

Chain of Proteasome Macropain subunit (Homo sapiens) (P49721 whole entry): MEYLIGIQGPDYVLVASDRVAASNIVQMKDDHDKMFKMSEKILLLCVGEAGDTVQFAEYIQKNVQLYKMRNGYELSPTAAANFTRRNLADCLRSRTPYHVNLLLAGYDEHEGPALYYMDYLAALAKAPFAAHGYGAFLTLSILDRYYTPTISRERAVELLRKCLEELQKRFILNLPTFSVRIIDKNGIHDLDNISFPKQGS
Chain of Proteasome subunit beta type-6 (Homo sapiens) (P28072 whole entry, looked up): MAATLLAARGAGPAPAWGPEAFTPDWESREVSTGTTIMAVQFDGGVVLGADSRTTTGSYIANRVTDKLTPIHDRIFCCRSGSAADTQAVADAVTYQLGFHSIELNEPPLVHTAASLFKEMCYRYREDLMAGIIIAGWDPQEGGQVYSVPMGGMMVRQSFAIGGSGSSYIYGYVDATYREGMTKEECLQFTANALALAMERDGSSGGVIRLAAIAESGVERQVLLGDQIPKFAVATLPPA

Activity [1]	Activity [3]	Activity [4]	Activity [7]	Activity [8]	Activity [9]	Activity [10]	Activity [11]	fold change (FC) [12]	Activity [14]	fold change (FC) [15]	fold change (FC) [16]	Activity [17]	Activity [18]	SMILES	Activity [2]	Activity [5]	Activity [6]	Activity [13]
inactive	Active	Active	inactive	inactive	Dose-dependent effect	Active								CC(C)C[C@H](NC(=O)[C@H](Cc1ccc(O)cc1)NC(=O)[C@H](CCCNC(=N)N)NC(=O)[C@H](CCCNC(=N)N)NC(=O)[C@@H](N)CCCNC(=N)N)C(=O)N1CCC[C@H]1C(=O)N[C@@H](CCCNC(=N)N)C(=O)N[C@@H](Cc1ccc(O)cc1)C(=O)N[C@@H](C)C(N)=O (H-RRRYLPRYA-NH2)	inactive	Active	Active	
inactive	Active	Active	inactive	inactive	Dose-dependent effect	Active								CC(C)C[C@H](NC(=O)[C@H](Cc1ccc(O)cc1)NC(=O)[C@@H]1CCCN1C(=O)[C@@H]1CCCN1C(=O)[C@H](CCCNC(=N)N)NC(=O)[C@@H]1CCCN1C(=O)[C@H](CCCNC(=N)N)NC(=O)[C@H](CCCNC(=N)N)NC(=O)[C@@H](N)CCCNC(=N)N)C(=O)N1CCC[C@H]1C(=O)N[C@@H](CCCNC(=N)N)C(=O)O (H-RRRPRPPYLPR-OH)	inactive	Active	Active	
						inactive	Active	5 to 7	Active	< 7	5 to 7	Dose-dependent effect	Active	CC(C)C[C@H](NC(=O)[C@@H]1CCCN1C(=O)[C@@H]1CCCN1C(=O)[C@@H]1CCCN1C(=O)[C@@H]1CCCN1C(=O)[C@H](CCCNC(=N)N)NC(=O)[C@H](CCCNC(=N)N)NC(=O)[C@@H](N)CCCNC(=N)N)C(=O)N[C@@H](Cc1ccc(O)cc1)C(=O)N[C@@H](C)C(=O)O (H-RRRPPPPLYA-OH)				inactive
				inactive		Active								N=C(N)NCCC[C@H](NC(=O)[C@H](CCCNC(=N)N)NC(=O)[C@@H](N)CCCNC(=N)N)C(=O)N[C@@H](Cc1ccc(O)cc1)C(=O)N1CCC[C@H]1C(=O)N[C@@H](CCCNC(=N)N)C(=O)N[C@@H](Cc1c[nH]c2ccccc12)C(=O)NCC(=O)O (H-RRRYPRWG-OH)	inactive	Active	Active	
				inactive		Active								CC(C)C[C@H](NC(=O)[C@H](Cc1ccc(O)cc1)NC(=O)[C@@H]1CCCN1C(=O)[C@@H]1CCCN1C(=O)[C@@H]1CCCN1C(=O)[C@@H]1CCCN1C(=O)[C@H](CCCNC(=N)N)NC(=O)[C@H](CCCNC(=N)N)NC(=O)[C@@H](N)CCCNC(=N)N)C(=O)N1CCC[C@H]1C(=O)N[C@@H](CCCNC(=N)N)C(=O)N[C@@H](Cc1c[nH]c2ccccc12)C(=O)NCC(=O)O (H-RRRPPPPYLPRWG-OH)				

SMILES	Activity [1]	Activity [3]	Activity [4]	Activity [7]	Activity [8]	Activity [9]	Activity [10]	Activity [11]	fold change (FC) [12]	Activity [14]	fold change (FC) [15]	fold change (FC) [16]	Activity [17]	Activity [18]	Activity [2]	Activity [5]	Activity [6]	Activity [13]
CC(C)C[C@H](NC(=O)[C@H](Cc1ccc(O)cc1)NC(=O)[C@H](CCCNC(=N)N)NC(=O)[C@H](CCCNC(=N)N)NC(=O)[C@@H](N)CCCNC(=N)N)C(=O)N1CCC[C@H]1C(=O)N[C@@H](CCCNC(=N)N)C(=O)N[C@@H](Cc1c[nH]c2ccccc12)C(=O)NCC(=O)O (H-RRRYLPRWG-OH)					inactive	Dose-dependent effect	Active								inactive	Active	Active	
CC(C)C[C@H](NC(=O)[C@H](Cc1ccc(O)cc1)NC(=O)[C@@H]1CCCN1C(=O)[C@@H]1CCCN1C(=O)[C@H](CCCNC(=N)N)NC(=O)[C@@H]1CCCN1C(=O)[C@H](CCCNC(=N)N)NC(=O)[C@H](CCCNC(=N)N)NC(=O)[C@@H](N)CCCNC(=N)N)C(=O)N1CCC[C@H]1C(=O)N[C@@H](CCCNC(=N)N)C(=O)N[C@@H](Cc1c[nH]c2ccccc12)C(=O)NCC(N)=O (H-RRRPRPPYLPRWG-NH2)					inactive		Active								inactive	Active	Active	
CC(C)C[C@H](NC(=O)[C@H](Cc1ccc(O)cc1)NC(=O)[C@@H]1CCCN1C(=O)[C@@H]1CCCN1C(=O)[C@H](CCCNC(=N)N)NC(=O)[C@@H]1CCCN1C(=O)[C@H](CCCNC(=N)N)NC(=O)[C@H](CCCNC(=N)N)NC(=O)[C@@H](N)CCCNC(=N)N)C(=O)N1CCC[C@H]1C(=O)N[C@@H](CCCNC(=N)N)C(=O)N[C@@H](Cc1ccccc1)C(=O)NCC(=O)O (H-RRRPRPPYLPRFG-OH)	Active	Active	Active	Active	inactive		Active								inactive	Active	Active	Active
